Measured values reported in paper PMC8048584 (Chemmedchem, 2021).

Biological target: human DDR1 (Homo sapiens, UniProt Q08345)
Assay: Off-chip Mobility Shift Assay
Assay type: biochemical
Method in brief: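 Carried out by a contract kinase profiling service, with details in the Supporting Information. IC50 (50 % inhibition) was read from semi-logarithmic dose-response plots of the test compound. Each value is the mean of duplicate samples.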

Chain of human DDR1 (Q08345 19-913): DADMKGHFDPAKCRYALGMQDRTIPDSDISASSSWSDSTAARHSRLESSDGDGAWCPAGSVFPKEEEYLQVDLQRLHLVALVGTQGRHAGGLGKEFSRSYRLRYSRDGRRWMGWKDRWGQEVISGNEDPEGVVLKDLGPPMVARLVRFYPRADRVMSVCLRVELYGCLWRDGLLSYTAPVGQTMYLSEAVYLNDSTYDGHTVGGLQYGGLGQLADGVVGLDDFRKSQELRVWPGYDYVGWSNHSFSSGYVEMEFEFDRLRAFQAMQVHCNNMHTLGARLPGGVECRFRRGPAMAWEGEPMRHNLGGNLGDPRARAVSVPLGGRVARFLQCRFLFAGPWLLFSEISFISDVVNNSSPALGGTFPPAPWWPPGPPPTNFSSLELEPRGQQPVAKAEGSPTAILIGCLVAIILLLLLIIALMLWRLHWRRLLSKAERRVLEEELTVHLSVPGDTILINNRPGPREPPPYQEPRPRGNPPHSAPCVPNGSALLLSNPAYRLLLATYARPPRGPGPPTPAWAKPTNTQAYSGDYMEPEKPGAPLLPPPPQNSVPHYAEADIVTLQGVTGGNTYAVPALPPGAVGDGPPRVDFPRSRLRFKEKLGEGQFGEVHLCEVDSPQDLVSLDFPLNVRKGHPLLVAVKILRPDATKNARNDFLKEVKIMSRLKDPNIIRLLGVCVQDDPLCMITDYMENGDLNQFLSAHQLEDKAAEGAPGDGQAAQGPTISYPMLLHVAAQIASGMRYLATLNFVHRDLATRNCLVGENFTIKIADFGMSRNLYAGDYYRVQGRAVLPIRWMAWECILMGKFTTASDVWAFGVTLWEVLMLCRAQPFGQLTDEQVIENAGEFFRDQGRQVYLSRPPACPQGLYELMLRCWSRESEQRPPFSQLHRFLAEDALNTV

O=C(Nc1ccc(Cl)c(COc2cccnc2)c1)c1cccc(C(F)(F)F)c1 [Compound 3, N‐(4‐chloro‐3‐((pyridin‐3‐yloxy)methyl)phenyl)‐3‐(trifluoromethyl)benzamide]
IC50: 92.5 nM
